{"source": "ChEMBL document CHEMBL1806457", "about": "“Synthesis and antimicrobial evaluation of new benzofuran derivatives” (2011)", "assay_type_in_all_cases": "functional", "key": {"[1]": {"tested_on": "Escherichia coli", "test": "Antibacterial activity against 1 x 10^4 cfu/mL Escherichia coli ATCC 11303 after 24 hrs by NCCLS M7-A6 microtiter broth dilution method", "conditions": "ATCC 11303, 24 h"}, "[2]": {"tested_on": "Staphylococcus aureus", "test": "Antibacterial activity against 1 x 10^4 cfu/mL Staphylococcus aureus ATCC 29213 after 24 hrs by NCCLS M7-A6 microtiter broth dilution method", "conditions": "ATCC 29213, 24 h"}, "[3]": {"tested_on": "Staphylococcus aureus", "test": "Antibacterial activity against 1 x 10^4 cfu/mL methicillin-resistant Staphylococcus aureus ATCC 700699 after 24 hrs by NCCLS M7-A6 microtiter broth dilution method", "conditions": "ATCC 700699, 24 h", "procedure,_shortened": "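Bacteria pre-cultured in LB broth 24 h at 37 °C. Colonies suspended in sterile saline and adjusted to 0.5 McFarland (625 nm, 1–2 × 10⁸ cfu/mL), then diluted 1:10,000 in LB. Compounds from a 4 mg/mL DMSO stock were two-fold serially diluted across a 96-well plate, 200 down to 0.39 µg/mL. MIC80 was the lowest concentration preventing visible growth (>80% inhibition).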"}, "[4]": {"tested_on": "Bacillus subtilis", "test": "Antibacterial activity against 1 x 10^4 cfu/mL Bacillus subtilis ATCC 33712 after 24 hrs by NCCLS M7-A6 microtiter broth dilution method", "conditions": "ATCC 33712, 24 h"}, "[5]": {"tested_on": "Candida albicans", "test": "microbe, parasite or virus in culture", "conditions": "ATCC 6258, 48 h"}}, "data": [{"smiles": "COc1ccc(-c2oc3ccc(C)cc3c2C(=O)c2cc(OC)cc(OC)c2)cc1", "values": [{"measurement": "MIC80", "setting": "[1]", "result": "> 200", "unit": "µg/mL"}, {"measurement": "MIC80", "setting": "[2]", "result": "> 200", "unit": "µg/mL"}, {"measurement": "MIC80", "setting": "[3]", "result": "> 200", "unit": "µg/mL"}, {"measurement": "MIC80", "setting": "[4]", "result": "> 200", "unit": "µg/mL"}, {"measurement": "MIC80", "setting": "[5]", "result": "> 200", "unit": "µg/mL"}]}, {"smiles": "COc1ccc(C(=O)c2c(-c3ccc(OC)cc3)oc3ccc(C)cc23)cc1", "values": [{"measurement": "MIC80", "setting": "[1]", "result": "> 200", "unit": "µg/mL"}, {"measurement": "MIC80", "setting": "[2]", "result": "> 200", "unit": "µg/mL"}, {"measurement": "MIC80", "setting": "[3]", "result": "> 200", "unit": "µg/mL"}, {"measurement": "MIC80", "setting": "[4]", "result": "> 200", "unit": "µg/mL"}, {"measurement": "MIC80", "setting": "[5]", "result": "> 200", "unit": "µg/mL"}]}, {"smiles": "COc1ccc(-c2oc3ccc(C)cc3c2C(=O)c2cccc(OC)c2OC)cc1", "values": [{"measurement": "MIC80", "setting": "[1]", "result": "> 200", "unit": "µg/mL"}, {"measurement": "MIC80", "setting": "[2]", "result": "> 200", "unit": "µg/mL"}, {"measurement": "MIC80", "setting": "[3]", "result": "> 200", "unit": "µg/mL"}, {"measurement": "MIC80", "setting": "[4]", "result": "> 200", "unit": "µg/mL"}, {"measurement": "MIC80", "setting": "[5]", "result": "> 200", "unit": "µg/mL"}]}, {"smiles": "COc1ccc(-c2oc3ccc(C)cc3c2C(=O)c2cc(OC)c(OC)c(OC)c2)cc1", "values": [{"measurement": "MIC80", "setting": "[1]", "result": "> 200", "unit": "µg/mL"}, {"measurement": "MIC80", "setting": "[2]", "result": "> 200", "unit": "µg/mL"}, {"measurement": "MIC80", "setting": "[3]", "result": "> 200", "unit": "µg/mL"}, {"measurement": "MIC80", "setting": "[4]", "result": "> 200", "unit": "µg/mL"}, {"measurement": "MIC80", "setting": "[5]", "result": "> 200", "unit": "µg/mL"}]}, {"smiles": "COc1ccc(-c2oc3ccc(C)cc3c2C(=O)c2ccc(Cl)cc2)cc1", "values": [{"measurement": "MIC80", "setting": "[1]", "result": "> 200", "unit": "µg/mL"}, {"measurement": "MIC80", "setting": "[2]", "result": "> 200", "unit": "µg/mL"}, {"measurement": "MIC80", "setting": "[3]", "result": "> 200", "unit": "µg/mL"}, {"measurement": "MIC80", "setting": "[4]", "result": "> 200", "unit": "µg/mL"}, {"measurement": "MIC80", "setting": "[5]", "result": "> 200", "unit": "µg/mL"}]}, {"smiles": "COc1ccc(-c2oc3ccc(C)cc3c2C(=O)c2cc(Cl)cc(Cl)c2)cc1", "values": [{"measurement": "MIC80", "setting": "[1]", "result": "> 200", "unit": "µg/mL"}, {"measurement": "MIC80", "setting": "[2]", "result": "> 200", "unit": "µg/mL"}, {"measurement": "MIC80", "setting": "[3]", "result": "> 200", "unit": "µg/mL"}, {"measurement": "MIC80", "setting": "[4]", "result": "> 200", "unit": "µg/mL"}, {"measurement": "MIC80", "setting": "[5]", "result": "> 200", "unit": "µg/mL"}]}, {"smiles": "COc1ccc(-c2oc3ccc(C)cc3c2C(=O)c2cc(F)c(F)cc2Br)cc1", "values": [{"measurement": "MIC80", "setting": "[1]", "result": "> 200", "unit": "µg/mL"}, {"measurement": "MIC80", "setting": "[2]", "result": "> 200", "unit": "µg/mL"}, {"measurement": "MIC80", "setting": "[3]", "result": "> 200", "unit": "µg/mL"}, {"measurement": "MIC80", "setting": "[4]", "result": "> 200", "unit": "µg/mL"}, {"measurement": "MIC80", "setting": "[5]", "result": "> 200", "unit": "µg/mL"}]}, {"smiles": "COc1ccc(-c2oc3ccc(C)cc3c2C(=O)c2ccccc2Br)cc1", "values": [{"measurement": "MIC80", "setting": "[1]", "result": "> 200", "unit": "µg/mL"}, {"measurement": "MIC80", "setting": "[2]", "result": "> 200", "unit": "µg/mL"}, {"measurement": "MIC80", "setting": "[3]", "result": "> 200", "unit": "µg/mL"}, {"measurement": "MIC80", "setting": "[4]", "result": 0.78, "unit": "µg/mL"}, {"measurement": "MIC80", "setting": "[5]", "result": "> 200", "unit": "µg/mL"}]}, {"smiles": "COc1ccc(-c2oc3ccc(C)cc3c2C(=O)c2ccc(O)cc2)cc1", "values": [{"measurement": "MIC80", "setting": "[1]", "result": 0.78, "unit": "µg/mL"}, {"measurement": "MIC80", "setting": "[2]", "result": "< 0.39", "unit": "µg/mL"}, {"measurement": "MIC80", "setting": "[3]", "result": 0.78, "unit": "µg/mL"}, {"measurement": "MIC80", "setting": "[4]", "result": 0.78, "unit": "µg/mL"}, {"measurement": "MIC80", "setting": "[5]", "result": "> 200", "unit": "µg/mL"}]}, {"smiles": "COc1ccc(-c2oc3ccc(C)cc3c2C(=O)c2ccc(O)c(C)c2)cc1", "values": [{"measurement": "MIC80", "setting": "[1]", "result": 0.78, "unit": "µg/mL"}, {"measurement": "MIC80", "setting": "[2]", "result": 0.78, "unit": "µg/mL"}, {"measurement": "MIC80", "setting": "[3]", "result": 0.78, "unit": "µg/mL"}, {"measurement": "MIC80", "setting": "[4]", "result": 1.56, "unit": "µg/mL"}, {"measurement": "MIC80", "setting": "[5]", "result": "> 200", "unit": "µg/mL"}]}, {"smiles": "COc1ccc(-c2oc3ccc(C)cc3c2C(=O)c2cc(O)cc(OC)c2)cc1", "values": [{"measurement": "MIC80", "setting": "[1]", "result": 0.78, "unit": "µg/mL"}, {"measurement": "MIC80", "setting": "[2]", "result": "< 0.39", "unit": "µg/mL"}, {"measurement": "MIC80", "setting": "[3]", "result": 0.78, "unit": "µg/mL"}, {"measurement": "MIC80", "setting": "[4]", "result": 0.78, "unit": "µg/mL"}, {"measurement": "MIC80", "setting": "[5]", "result": "> 200", "unit": "µg/mL"}]}, {"smiles": "COc1ccc(-c2oc3ccc(C)cc3c2C(=O)c2cccc(OC)c2O)cc1", "values": [{"measurement": "MIC80", "setting": "[1]", "result": "> 200", "unit": "µg/mL"}, {"measurement": "MIC80", "setting": "[2]", "result": "> 200", "unit": "µg/mL"}, {"measurement": "MIC80", "setting": "[3]", "result": "> 200", "unit": "µg/mL"}, {"measurement": "MIC80", "setting": "[4]", "result": "> 200", "unit": "µg/mL"}, {"measurement": "MIC80", "setting": "[5]", "result": "> 200", "unit": "µg/mL"}]}, {"smiles": "COc1ccc(-c2oc3ccc(C)cc3c2C(=O)c2ccc(O)c(I)c2)cc1", "values": [{"measurement": "MIC80", "setting": "[1]", "result": 3.12, "unit": "µg/mL"}, {"measurement": "MIC80", "setting": "[2]", "result": 0.78, "unit": "µg/mL"}, {"measurement": "MIC80", "setting": "[3]", "result": 0.78, "unit": "µg/mL"}, {"measurement": "MIC80", "setting": "[4]", "result": 1.56, "unit": "µg/mL"}, {"measurement": "MIC80", "setting": "[5]", "result": "> 200", "unit": "µg/mL"}]}, {"smiles": "CO/N=C(\\C(=O)N[C@@H]1C(=O)N2C(C(=O)O)=C(COC(C)=O)CS[C@H]12)c1csc(N)n1", "note": "[CEFOTAXIME]", "values": [{"measurement": "MIC80", "setting": "[1]", "result": "> 200", "unit": "µg/mL"}, {"measurement": "MIC80", "setting": "[2]", "result": 3.12, "unit": "µg/mL"}, {"measurement": "MIC80", "setting": "[3]", "result": 3.12, "unit": "µg/mL"}, {"measurement": "MIC80", "setting": "[4]", "result": 0.78, "unit": "µg/mL"}]}, {"smiles": "CC(C)(O/N=C(\\C(=O)N[C@@H]1C(=O)N2C(C(=O)[O-])=C(C[n+]3ccccc3)CS[C@H]12)c1csc(N)n1)C(=O)O", "note": "[CEFTAZIDIME]", "values": [{"measurement": "MIC80", "setting": "[1]", "result": "> 200", "unit": "µg/mL"}, {"measurement": "MIC80", "setting": "[2]", "result": 0.78, "unit": "µg/mL"}, {"measurement": "MIC80", "setting": "[3]", "result": 12.5, "unit": "µg/mL"}, {"measurement": "MIC80", "setting": "[4]", "result": 6.25, "unit": "µg/mL"}]}, {"smiles": "CC(=O)N1CCN(c2ccc(OCC3COC(Cn4ccnc4)(c4ccc(Cl)cc4Cl)O3)cc2)CC1", "note": "(centres undefined) [KETOCONAZOLE]", "values": [{"measurement": "MIC80", "setting": "[5]", "result": "< 0.39", "unit": "µg/mL"}]}, {"smiles": "Clc1ccc(COC(Cn2ccnc2)c2ccc(Cl)cc2Cl)c(Cl)c1.O=[N+]([O-])O", "note": "(centres undefined) [MICONAZOLE NITRATE]", "values": [{"measurement": "MIC80", "setting": "[5]", "result": "< 0.39", "unit": "µg/mL"}]}, {"smiles": "CC1(C)S[C@@H]2[C@H](NC(=O)Cc3ccccc3)C(=O)N2[C@H]1C(=O)[O-].[Na+]", "note": "[PENICILLIN G SODIUM]", "values": [{"measurement": "MIC80", "setting": "[1]", "result": 0.78, "unit": "µg/mL"}, {"measurement": "MIC80", "setting": "[2]", "result": 3.12, "unit": "µg/mL"}, {"measurement": "MIC80", "setting": "[3]", "result": 3.12, "unit": "µg/mL"}, {"measurement": "MIC80", "setting": "[4]", "result": "< 0.39", "unit": "µg/mL"}]}, {"smiles": "Oc1ccc(/C=C/c2cc(O)cc(O)c2)cc1", "note": "[RESVERATROL]", "values": [{"measurement": "MIC80", "setting": "[1]", "result": 25, "unit": "µg/mL"}, {"measurement": "MIC80", "setting": "[2]", "result": 25, "unit": "µg/mL"}, {"measurement": "MIC80", "setting": "[3]", "result": 25, "unit": "µg/mL"}, {"measurement": "MIC80", "setting": "[4]", "result": 25, "unit": "µg/mL"}, {"measurement": "MIC80", "setting": "[5]", "result": "> 200", "unit": "µg/mL"}]}]}
